High-throughput results as filed in PubChem BioAssay.
TAAR1 ag – agonists of human TAAR1 | activation, % at 3 µM | CHO RD-HGA16 TAAR1, Fluo-8 calcium fluorescence; vehicle wells 0%, saturating PEA agonist 100% | hit rate 0.99% among 360,000 | AID 624467;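 active = activation above the mean activation of all test compounds in the run plus 3 SD, cut at about 38% in these data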
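Assay system – CHO-derived RD-HGA16 cells with stable Gα16 and human TAAR1 · Compound dosing – one-point dosing at 3 µM (nominal) · Incubation – 17-24 h seeding, 75 min 37 °C dye, 30 min RT · Measured by – kinetic Fluo-8 calcium fluorescence · Control set – DMSO vehicle as 0%, PEA at EC100 as 100% · Repeats – single well for each compound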
CRFBP-R2 agonist – CRF-BP/CRF-R2 complex agonism; activation, % at 13.2 µM; HEK293 CRF-R2/CRF-BP, calcium dye fluorescence (FLIPR); percent of saturating CRF peptide response; hit rate 0.46% among 350,000;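 active = activation of at least 50%, plus an integration ratio under a set limit after plate pattern correction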;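 note: plate controls were neutral control wells without compound for no effect and CRF at EC100 for full effect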
TAAR1 antagonist – antagonists of human TAAR1; inhibition, % at 3 µM; hit rate 1.5% among 360,000; CHO RD-HGA16 TAAR1, Fluo-8 calcium fluorescence, antagonist;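 active = inhibition above a per-plate cutoff, the mean inhibition of test compounds on that plate plus 3 SD, cut at about 49% in these data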;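 note: 0% = DMSO plus EC80 beta-PEA response and 100% = DMSO alone without agonist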
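Test system: hTAAR1-expressing CHO RD-HGA16 cells, Gα16-coupled; Probe or stimulus: EC80 β-phenethylamine stimulus; Compound dosing: single nominal final test compound concentration of 3 µM; Timing: 140 s kinetic read after compound, 140 s after agonist; Signal: Fluo-8 calcium-sensitive fluorescence; Measure: % inhibition of agonist calcium response; Controls: DMSO and EC80 PEA controls.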
TMEM16A inh – inhibitors of mouse TMEM16A calcium-activated chloride channel; Q8BHY3; HEK293 TMEM16A/YFP iodide influx fluorescence, ionomycin; normalized B-score (activity score, 25-100; higher = stronger inhibition) at 10 µM; hit rate 1.2% among 310,000;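 active = ratio plate-corrected score three or more library SD toward inhibition, starting fluorescence score within five deviations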;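 note: score derived from kinetic fluorescence span divided by baseline fluorescence per well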
CRFBP-R2 block – blocks CRF-induced signaling of the CRF-BP/CRF-R2 complex | HEK293 CRF-R2/CRF-BP, CRF-induced calcium fluorescence | inhibition, % at 11.8 µM | hit rate 0.59% among 350,000;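 active = inhibition of the ligand-induced calcium signal above about 50% at the single tested concentration, limit read from the data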
TMEM16A act – activates or potentiates the mouse TMEM16A chloride channel; Q8BHY3; HEK293 TMEM16A/YFP-H148Q/I152L, iodide quench fluorescence; stronger effect = lower value; B-score at 10 µM; hit rate 0.3% among 340,000; AID 623877;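 active = fluorescence-ratio B-score plate-corrected deviation score at least 3 library SD below zero, with starting fluorescence score within 5 deviations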;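 note: channel opened by trigger with iodide after compound preincubation; score built on the fluorescence ratio of max minus min over baseline; more negative score means more quench and so TMEM16A activation or potentiation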
Starred values were filed as active, the others as inactive. Compounds with a hit are over-represented: about 3.9% of the library has one in this group of screens.

Results for Cc1cc(=O)[nH]c(SCC(=O)NCCC2=CCCCC2)n1 ?
TAAR1 ag: 41*; CRFBP-R2 agonist: -1; TAAR1 antagonist: 3; TMEM16A inh: inactive; CRFBP-R2 block: 5; TMEM16A act: inactive

What do the screens show for `CC1(C)OC(=O)C2=C(CC(CCc3ccccc3)OC2CCc2ccccc2)O1` (configuration not stated)?
TAAR1 ag: 0; TAAR1 antagonist: 12

Results for COc1ccc(C)cc1NC(=O)CNC(=O)[C@@H]1Cc2ccccc2CN1 ?
TAAR1 ag: 0; CRFBP-R2 agonist: -1; TAAR1 antagonist: 6; TMEM16A inh: inactive; CRFBP-R2 block: 18; TMEM16A act: inactive

How did O=C(Cn1c2ccc(F)cc2c2nc3n(c(=O)c21)CCS3)NCC1CCCO1 (configuration not stated) do in these assays?
TAAR1 ag: 0; CRFBP-R2 agonist: -3; TAAR1 antagonist: -1; TMEM16A inh: inactive; CRFBP-R2 block: 5; TMEM16A act: inactive

What do the screens show for `O=C(CCCCl)Oc1ccc2cc(-c3ccc4ccccc4n3)c(=O)oc2c1`?
TAAR1 ag: 1; CRFBP-R2 agonist: 106*; TAAR1 antagonist: 1; TMEM16A inh: inactive; CRFBP-R2 block: -94; TMEM16A act: inactive

What do the screens show for `CCOc1ccc(-n2ccc(=O)c(C(=O)Nc3ccc(S(=O)(=O)Nc4nccs4)cc3)n2)cc1`?
TAAR1 ag: 0; CRFBP-R2 agonist: 0; TAAR1 antagonist: -1; TMEM16A inh: inactive; CRFBP-R2 block: 15; TMEM16A act: -23*

Results for Cc1c(C(=O)O)sc(S(=O)(=O)N2CCN(C(=O)Cc3ccccc3)CC2)c1C(=O)O ?
TAAR1 ag: 2; CRFBP-R2 agonist: -2; TAAR1 antagonist: 1; CRFBP-R2 block: 11; TMEM16A act: inactive

How did O=C1CN(S(=O)(=O)c2ccc(Cl)cc2)CC(=O)N1CCc1ccccc1 do in these assays?
TAAR1 ag: 9; CRFBP-R2 agonist: 0; TAAR1 antagonist: 56*; TMEM16A inh: inactive; CRFBP-R2 block: 5; TMEM16A act: inactive

Results for O=C1C2C3c4ccccc4C(c4ccccc43)[C@@H]2C(=O)N1c1cccnc1 (some centres not stated) ?
TAAR1 ag: 9; CRFBP-R2 agonist: -2; TAAR1 antagonist: 50*; TMEM16A inh: inactive; CRFBP-R2 block: 1; TMEM16A act: inactive

Results for Cn1c(=O)c2c(-c3ccccc3)n(-c3ccccc3Br)cc2n(C)c1=O ?
TAAR1 ag: 7; TAAR1 antagonist: 53*

How did CC(C)CN(Cc1c(O)ccc2ccccc12)CC(C)C do in these assays?
TAAR1 ag: 7; CRFBP-R2 agonist: -2; TAAR1 antagonist: -1; TMEM16A inh: inactive; CRFBP-R2 block: -8; TMEM16A act: inactive

How did Cc1ccccc1NC(=O)C1CCN(C(=O)N2CCOc3ccccc32)CC1 do in these assays?
TAAR1 ag: 2; CRFBP-R2 agonist: 4; TAAR1 antagonist: -1; TMEM16A inh: inactive; CRFBP-R2 block: -14; TMEM16A act: inactive

Results for CC(OC(=O)Cc1c[nH]c2ccccc12)C(=O)Nc1ccccc1[N+](=O)[O-] (configuration not stated) ?
TAAR1 ag: 4; CRFBP-R2 agonist: -3; TAAR1 antagonist: 13; TMEM16A inh: inactive; CRFBP-R2 block: 16; TMEM16A act: inactive

How did CCOc1cccc(C2C(C(=O)c3ccco3)=C(O)C(=O)N2c2nnc(C)s2)c1 (configuration not stated) do in these assays?
TAAR1 ag: 16; CRFBP-R2 agonist: 20; TAAR1 antagonist: 7; CRFBP-R2 block: -15; TMEM16A act: inactive

Results for COc1ccc(NC(=O)CN(C)C(=O)c2cc(-c3ccncc3)nc3ccccc23)cc1 ?
TAAR1 ag: 19; CRFBP-R2 agonist: 0; TAAR1 antagonist: 52*; TMEM16A inh: inactive; CRFBP-R2 block: -2; TMEM16A act: inactive

Results for CN(C)C1=NC[C@H](Cc2ccccc2)N1CCCC1CCCCC1 ?
TAAR1 ag: 48*; CRFBP-R2 agonist: 11; TAAR1 antagonist: 5; TMEM16A inh: inactive; CRFBP-R2 block: -47; TMEM16A act: inactive

Results for CCOC(=O)C(NC(=O)CC(C)C)(Nc1sc(C)c(CC)c1C#N)C(F)(F)F (configuration not stated) ?
TAAR1 ag: 1; CRFBP-R2 agonist: 2; TAAR1 antagonist: 8; TMEM16A inh: inactive; CRFBP-R2 block: 51*; TMEM16A act: inactive

What do the screens show for `O=[N+]([O-])c1ccc(CSC2=NCCN2)cc1`?
TAAR1 ag: 0; CRFBP-R2 agonist: -1; TAAR1 antagonist: -3; TMEM16A inh: inactive; CRFBP-R2 block: 4; TMEM16A act: inactive

What do the screens show for `CCOc1ccc(-c2cnc(NCc3cccc4ccccc34)n2CCOC)cc1`?
TAAR1 ag: 7; CRFBP-R2 agonist: 2; TAAR1 antagonist: 14; TMEM16A inh: 100*; CRFBP-R2 block: -6; TMEM16A act: inactive

What do the screens show for `CC(=O)c1c(C)[nH]c(C(=O)OCC(=O)Nc2ccc(C)cc2[N+](=O)[O-])c1C`?
TAAR1 ag: 12; CRFBP-R2 agonist: -3; TAAR1 antagonist: 24; TMEM16A inh: inactive; CRFBP-R2 block: -20; TMEM16A act: inactive

Results for FC(F)(F)c1ccccc1-c1nc(-c2ccncc2)no1 ?
TAAR1 ag: 8; CRFBP-R2 agonist: -1; TAAR1 antagonist: 8; TMEM16A inh: inactive; CRFBP-R2 block: 57*

How did O=C(c1ccccc1)c1sc(N2CCCCCC2)nc1-c1ccccc1 do in these assays?
TAAR1 ag: 4; CRFBP-R2 agonist: 1; TAAR1 antagonist: 16; TMEM16A inh: inactive; CRFBP-R2 block: 20; TMEM16A act: inactive

How did O=C1NC[C@H](c2ccccc2)OC(=O)[C@@H](Cc2ccc(F)cc2)CC/C=C/C[C@H]1CC(=O)N(CCO)Cc1ccccc1 do in these assays?
TAAR1 ag: 30; CRFBP-R2 agonist: 0; TAAR1 antagonist: 71*; CRFBP-R2 block: -7; TMEM16A act: inactive

Results for Cc1ccc(S(=O)(=O)N2CCC(=O)N([C@H](COCc3ccc(Cl)cc3Cl)Cc3ccccc3)CC2)cc1 ?
TAAR1 ag: 0; TAAR1 antagonist: 1

How did O=C(N/N=C/c1sc(N2CCOCC2)nc1-c1ccccc1)c1cccc(S(=O)(=O)N2CCCC2)c1 do in these assays?
TAAR1 ag: 14; CRFBP-R2 agonist: 19; TAAR1 antagonist: 52*; TMEM16A inh: inactive; CRFBP-R2 block: -1; TMEM16A act: inactive

Results for COCCn1c(=O)sc2ccccc2c1=O ?
TAAR1 ag: 2; CRFBP-R2 agonist: -1; TAAR1 antagonist: 8; TMEM16A inh: inactive; CRFBP-R2 block: -14; TMEM16A act: inactive
